# According to ChEMBL document CHEMBL3120124, “Lead optimization of HMBA to develop potent HEXIM1 inducers” (Bioorg Med Chem Lett, 2014):
# Columns and labels:
# [1] = biological target: T1, Protein HEXIM1 (Homo sapiens) (UniProt O94992); assay: Induction of HEXIM1 protein expression in human LNCAP cells at 500 uM after 24 hrs by Western blotting analysis relative to control; type: cell-based
# T1 sequence (whole entry): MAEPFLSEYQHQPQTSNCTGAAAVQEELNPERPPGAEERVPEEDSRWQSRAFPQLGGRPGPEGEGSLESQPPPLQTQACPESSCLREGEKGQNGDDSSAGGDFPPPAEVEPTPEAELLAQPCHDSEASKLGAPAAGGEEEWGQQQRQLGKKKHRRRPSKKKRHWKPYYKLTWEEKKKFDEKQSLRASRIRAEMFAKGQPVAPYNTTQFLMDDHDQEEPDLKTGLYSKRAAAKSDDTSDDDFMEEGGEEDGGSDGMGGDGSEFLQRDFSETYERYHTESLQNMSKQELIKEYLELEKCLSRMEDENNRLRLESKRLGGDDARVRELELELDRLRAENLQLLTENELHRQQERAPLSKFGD
# How it was run: (§1)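 LNCaP prostate cancer cells were treated for 24 h with vehicle, HMBA (5 mM; positive control) or analog at 500 μM, and selected analogs also at 100 μM. HEXIM1 was assessed by Western blot of cell extracts using a HEXIM1 antibody, with β-actin as loading control. Band intensities were quantified by densitometry. Representative of three independent experiments.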
# [2] = Solubility of the compound in water; type: physicochemical
# How it was run: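 Aqueous solubility was judged by the absence of precipitation in LNCaP cell culture medium at 100 μM.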
# [3] = biological target: T1, Protein HEXIM1 (Homo sapiens); assay: Induction of HEXIM1 protein expression in human LNCAP cells at 100 uM after 24 hrs by Western blotting analysis relative to control; type: cell-based; how it was run: as §1
# [4] = biological target: T1, Protein HEXIM1 (Homo sapiens); assay: Induction of HEXIM1 protein expression in human LNCAP cells after 24 hrs by Western blotting analysis; type: cell-based
# [5] = test system: LNCaP; assay: Cytotoxicity against human LNCAP cells assessed as change in cell morphology at 500 uM; type: cell-based
# [6] = biological target: T1, Protein HEXIM1 (Homo sapiens); assay: Induction of HEXIM1 protein expression in human LNCAP cells at 0.05 mM after 24 hrs by Western blotting analysis relative to control; type: cell-based
# [7] = biological target: T1, Protein HEXIM1 (Homo sapiens); assay: Induction of HEXIM1 protein expression in human LNCAP cells at 0.5 mM after 24 hrs by Western blotting analysis relative to control; type: cell-based; how it was run: as §1
# [8] = biological target: T1, Protein HEXIM1 (Homo sapiens); assay: Induction of HEXIM1 protein expression in human LNCAP cells at 0.1 mM after 24 hrs by Western blotting analysis relative to control; type: cell-based
# [9] = biological target: T1, Protein HEXIM1 (Homo sapiens); assay: Induction of HEXIM1 protein expression in human LNCAP cells at 5 mM after 24 hrs by Western blotting analysis relative to control; type: cell-based
# [10] = biological target: T1, Protein HEXIM1 (Homo sapiens); assay: Induction of HEXIM1 protein expression in human LNCAP cells at 1 mM after 24 hrs by Western blotting analysis relative to control; type: cell-based
fold change (FC) [1],solubility [2] [µM],fold change (FC) [3],Structure (SMILES),other results
3.09,> 100,0.43,CC(=O)N(C)C1CCC(N(C)C(C)=O)CC1 (configuration not stated),
4.89,> 100,1.23,CCCC(=O)NCCCCCCNC(=O)CCC,Activity [4]: Dose-dependent effect
0.31,,,CS(=O)(=O)NCCCCCCNS(C)(=O)=O,
0.46,,,O=C(NCCCCCCNC(=O)c1ccccc1)c1ccccc1,
0.4,,,CC(=O)NCc1ccc(CNC(C)=O)cc1,
1.39,> 100,2,CN(Cc1ccc(CN(C)S(C)(=O)=O)cc1)S(C)(=O)=O,
1.93,,,COc1ccc(C(=O)NCCCCCCNC(C)=O)cc1,Activity [5]: Toxic
0.08,,,CC(=O)NCCCCCCNC(=O)c1ccc(Cl)c([N+](=O)[O-])c1,
2.8,> 100,1.16,COc1ccc(CC(=O)NCCCCCCNC(C)=O)cc1,fold change (FC) [6]: 1.72; fold change (FC) [7]: 26.6; fold change (FC) [8]: 12.6; Activity [4]: Dose-dependent effect
0.16,,,CS(=O)(=O)NCc1ccc(CNS(C)(=O)=O)cc1,
0.05,,,CN(CCCCCN(C)S(C)(=O)=O)S(C)(=O)=O,
4.45,> 100,0.21,CS(=O)(=O)NCCCNS(C)(=O)=O,

# Further lines, the molecule ahead of its results:
Structure (SMILES),fold change (FC) [1],solubility [2] [µM],fold change (FC) [3],other results
CS(=O)(=O)NCC1CCC(CNS(C)(=O)=O)CC1 (configuration not stated),1.24,,,
CS(=O)(=O)NCCCCCNS(C)(=O)=O,0.22,,,
CC(=O)NCC1CCC(CNC(C)=O)CC1 (configuration not stated),2.14,,,Activity [5]: Toxic
CN(CCCN(C)S(C)(=O)=O)S(C)(=O)=O,2.86,> 100,0.67,
CCC(=O)NCCCCCCNC(=O)CC,4.45,> 100,1.34,Activity [4]: Dose-dependent effect
CN(CC1CCC(CN(C)S(C)(=O)=O)CC1)S(C)(=O)=O (configuration not stated),3.09,> 100,0.41,
CS(=O)(=O)NC1CCC(NS(C)(=O)=O)CC1 (configuration not stated),0.67,,,
CC(=O)N(C)CCCN(C)C(C)=O,0.44,,,
CC(=O)NCCCCCCNC(=O)Oc1ccc(-c2ccccc2)cc1,1.07,> 100,0.61,
CC(=O)NCCCNC(C)=O,0.68,,,
CC(=O)NC1CCC(NC(C)=O)CC1 (configuration not stated),1.88,> 100,0.06,
CC(=O)N(C)CCCCCCN(C)C(C)=O,0.25,,,
CC(=O)N(C)CCCCCN(C)C(C)=O,0.05,,,
CN(CCCCCCN(C)S(C)(=O)=O)S(C)(=O)=O,0.97,> 100,1.55,
CC(=O)NCCCCCNC(C)=O,0.12,,,
CC(=O)NCCCCCCNC(C)=O,,,,fold change (FC) [7]: 8.15; fold change (FC) [9]: 2.21; fold change (FC) [10]: 23.6
CN(C1CCC(N(C)S(C)(=O)=O)CC1)S(C)(=O)=O (configuration not stated),1.27,> 100,1.22,
CC(=O)N(C)Cc1ccc(CN(C)C(C)=O)cc1,2.2,> 100,3.8,
CC(=O)N(C)CC1CCC(CN(C)C(C)=O)CC1 (configuration not stated),1.38,,,
